Laboratory results taken from ChEMBL document CHEMBL2406957, “C-(α-d-Glucopyranosyl)-phenyldiazomethanes-irreversible inhibitors of α-glucosidase” (Bioorg Med Chem, 2013).
The source made the active and inactive calls. No cut-off for these calls is given here.

Tests used:
Saccharomyces cerevisiae [1] = assay: Inhibition of Saccharomyces cerevisiae alpha-glucosidase using PNPG as substrate at 60 uM incubated for 40 mins prior to substrate addition measured after 5 mins by spectrophotometry relative to control
Summary of the method: (§1)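 Enzyme (final 4 µg/mL, 0.064 µM) incubated 40 min at 30 °C in pH 7.5 buffer with compound at final 0.01–0.08 mM. Aliquot then added to 2 mM PNPG in pH 6.8 buffer for 5 min at 30 °C. Reaction quenched with Na2CO3, p-nitrophenolate read at 400 nm. Residual activity expressed relative to enzyme control.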

[2] = Irreversible inhibition of Saccharomyces cerevisiae alpha-glucosidase using PNPG as substrate by Kitz-Wilson plot analysis
Summary of the method: (§2)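 Yeast α-glucosidase (final 4 µg/mL, 0.064 µM) preincubated at 30 °C in pH 7.5 Tris–HCl with inhibitor at final 0.01–0.08 mM. Aliquots taken at 5–40 min into 2 mM PNPG (pH 6.8), 5 min at 30 °C, Na2CO3 quench, A400. Activity as % of no-inhibitor control. kobs from first-order fits; Ki and ki from double-reciprocal Kitz–Wilson replot.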

[3] = Inhibition of Saccharomyces cerevisiae alpha-glucosidase using PNPG as substrate incubated for 40 mins prior to substrate addition measured after 5 mins by spectrophotometry; summary of the method: as §1
Saccharomyces cerevisiae [4] = assay: Irreversible inhibition of Saccharomyces cerevisiae alpha-glucosidase using PNPG as substrate at 0.04 mM incubated for 5 to 40 mins prior to substrate addition measured after 5 mins by spectrophotometry in presence of (2R,3R,4R,5S,6R)-2-((R)-amino(phenyl)methyl)-6-(hydroxymethyl)tetrahydro-2H-pyran-3,4,5-triol
[5] = Half life of the compound in buffer at 50 uM at pH 3.0 by UV-vis spectrophotometric analysis; format: physicochemical
Summary of the method: (§3)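 Isolated diazo compound dissolved at 50 μM in buffer of set pH (7.0 down to 3.0) in a cuvette; UV spectra scanned 190–350 nm every 30 s at room temperature until no further change. Blue shift of λmax followed; decay fitted to a single exponential, t1/2 = t1 ln2.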

Saccharomyces cerevisiae [6] = assay: Irreversible inhibition of Saccharomyces cerevisiae alpha-glucosidase using PNPG as substrate assessed as residual enzyme activity incubated for 5 to 40 mins prior to substrate addition measured after 5 mins by spectrophotometry; summary of the method: as §2
[7] = Half life of the compound in buffer at 50 uM at pH 4.0 by UV-vis spectrophotometric analysis; format: physicochemical; summary of the method: as §3
[8] = Half life of the compound in buffer at 50 uM at pH 5.0 by UV-vis spectrophotometric analysis; format: physicochemical; summary of the method: as §3
[9] = Half life of the compound in buffer at 50 uM at pH 6.0 by UV-vis spectrophotometric analysis; format: physicochemical; summary of the method: as §3
[10] = Chemical stability of the compound in neutral media at 50 uM at pH 7.0 by UV-vis spectrophotometric analysis; format: physicochemical; details: buffer, pH 7, 50 µM; summary of the method: as §3
[11] = Reversible inhibition of Saccharomyces cerevisiae alpha-glucosidase using PNPG as substrate

N#Cc1ccc(C[C@H]2O[C@H](CO)[C@@H](O)[C@H](O)[C@H]2O)cc1
inhibition (Saccharomyces cerevisiae [1]): 40%

N#Cc1ccc(C(=[N+]=[N-])[C@H]2O[C@H](CO)[C@@H](O)[C@H](O)[C@H]2O)cc1
Ki [2]: 2160 µM | IC50 [3]: 20.6 µM | inhibition (Saccharomyces cerevisiae [1]): 90% | inhibition (Saccharomyces cerevisiae [4]): inactive | half-life at 50 µM [5]: 0.183 min | inhibition (Saccharomyces cerevisiae [6]): Dose-dependent effect | half-life at 50 µM [7]: 0.483 min | half-life at 50 µM [8]: 2.35 min | half-life at 50 µM [9]: 4.2 min | Stability [10]: Stable

N#Cc1ccc([C@H](O)[C@H]2O[C@H](CO)[C@@H](O)[C@H](O)[C@H]2O)cc1
inhibition (Saccharomyces cerevisiae [1]): 40%

N[C@H](c1ccccc1)[C@H]1O[C@H](CO)[C@@H](O)[C@H](O)[C@H]1O
Ki [11]: 1.1 µM
